In ChEMBL document CHEMBL4665666, “Discovery and characterization of trypanocidal cysteine protease inhibitors from the 'malaria box'” (Eur J Med Chem, 2019):
Active and inactive are the calls of the source. The calls are words filed in the database; no cut-off is given here.

Columns and labels:
Rhodesain [1] = target: T1, Rhodesain (Trypanosoma brucei rhodesiense, UniProt Q95PM0); assay: Mixed inhibition of recombinant Trypanosoma brucei rhodesain expressed in Pichia pastoris by Lineweaver-Burk plot analysis
Summary of the method: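 Rhodesain rates were measured at six or more Z-FR-AMC levels (0.3–20.0 µM) and five inhibitor levels, in pH 5.5 acetate buffer with 0.01% Triton X-100 and 1 mM β-mercaptoethanol. Read at 340/440 nm. Mechanism and Ki come from Michaelis–Menten nonlinear fits and Lineweaver–Burk linear regression.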

[2] = target: Cruzipain (Trypanosoma cruzi) (UniProt P25779); assay: Inhibition of recombinant Trypanosoma cruzi cruzain at 300 uM using Z-FR-AMC as substrate preincubated for 10 mins followed by substrate addition and measured at 12 sec interval for 5 mins by fluorimetric analysis relative to control; details: time 15.0 min
Summary of the method: (§1)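 Recombinant rhodesain or cruzain (1 nM) in 0.1 M sodium acetate pH 5.5, 0.01% Triton X-100, 1 mM β-mercaptoethanol. Compound at a single concentration, either without or after 10 min enzyme pre-incubation. Z-FR-AMC 2.5 µM, read at 340/440 nm every 12 s for 5 min. Inhibition is relative to DMSO, with E-64 as positive control. Done in duplicate (primary screen) or triplicate.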

Rhodesain [3] = target: T1, Rhodesain; assay: Inhibition of recombinant Trypanosoma brucei rhodesain expressed in Pichia pastoris using Z-FR-AMC as substrate preincubated for 10 mins followed by substrate addition and measured at 12 sec interval for 5 mins by fluorimetric analysis
Summary of the method: (§2)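 Rhodesain (1 nM) with Z-FR-AMC (2.5 µM) in 0.1 M sodium acetate pH 5.5, 0.01% Triton X-100, 1 mM β-mercaptoethanol, with or without 10 min enzyme-compound pre-incubation. Fluorescence read at 340/440 nm. IC50 by four-parameter nonlinear regression from at least six concentrations in triplicate, with at least two independent runs. Mean ± SEM reported.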

[4] = target: Rhodesain (Trypanosoma brucei rhodesiense) (UniProt Q95PM0); assay: Inhibition of recombinant Trypanosoma brucei rhodesain expressed in Pichia pastoris at 10 uM using Z-FR-AMC as substrate and measured at 12 sec interval for 5 mins without preincubation by fluorimetric analysis relative to control; summary of the method: as §1
Cruzipain [5] = target: T2, Cruzipain (Trypanosoma cruzi, UniProt P25779); assay: Inhibition of recombinant Trypanosoma cruzi cruzain using Z-FR-AMC as substrate preincubated for 10 mins followed by substrate addition and measured at 12 sec interval for 5 mins by fluorimetric analysis
Summary of the method: (§3)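 Cruzain (recombinant, 1 nM) in 0.1 M sodium acetate pH 5.5 with 0.01% Triton X-100 and 1 mM β-mercaptoethanol; Z-FR-AMC 2.5 µM, read at 340/440 nm every 12 s for 5 min, with or without 10 min enzyme–compound pre-incubation. […] For mechanism and Ki, 0.3–20.0 µM substrate and five inhibitor levels were used, with Lineweaver-Burk plots.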

Trypanosoma cruzi [6] = assay: Trypanocidal activity against Trypanosoma cruzi Y strain trypomastigotes infected in C57BL/6 mouse peritoneal macrophage assessed as reduction in number of trypomastigotes release at 50 uM and measured after day 3 to day 11 post-infection by Neubauer chamber method; format: functional, organism-based; details: time 11.0 day
Summary of the method: (§4)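 Thioglycolate-elicited peritoneal macrophages from female C57BL/6 mice, 2 × 10^5/well, infected 2 h at 37°C with Y strain trypomastigotes at 5:1 (parasite:cell) and washed. They were then held with compound (3.125–50 µM) or IFN-γ 100 ng/mL. Trypomastigotes released into the supernatant were counted in a Neubauer chamber at several days after infection. Three independent experiments, each in triplicate.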

[7] = target: Cruzipain (Trypanosoma cruzi) (UniProt P25779); assay: Inhibition of recombinant Trypanosoma cruzi cruzain at 5 uM using Z-FR-AMC as substrate and measured at 12 sec interval for 5 mins without preincubation by fluorimetric analysis relative to control
Summary of the method: as §1, with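 “pre-incubation.” for “pre-incubation. Z-FR-AMC 2.5 µM, read at 340/440 nm every 12 s for 5 min.”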

Cruzipain [8] = target: T2, Cruzipain; assay: Competitive inhibition of recombinant Trypanosoma cruzi cruzain by Lineweaver-Burk plot analysis; summary of the method: as §3
Peritoneal macrophage [9] = assay: Cytotoxicity against C57BL/6 mouse peritoneal macrophage cells infected with 3.125 uM compound pretreated trypomastigotes and measured after 24 hrs by LDH release assay; format: cell-based
Summary of the method: (§5)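 Thioglycolate-elicited peritoneal macrophages from female C57BL/6 mice, 2 × 10^5/well, infected or not with T. cruzi Y trypomastigotes (5:1, 2 h). Either the cells got 3.125–50 µM compound or IFN-γ 100 ng/mL, or the parasites were pre-treated 1 h at 3.125 µM. LDH in supernatant measured at 24 h. Three experiments in triplicate.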

Trypanosoma cruzi [10] = assay: Trypanocidal activity against Trypanosoma cruzi Y strain trypomastigotes infected in C57BL/6 mouse peritoneal macrophage assessed as reduction in number of trypomastigotes release and measured after day 3 to day 11 post-infection by Neubauer chamber method; format: functional, organism-based; details: time 11.0 day; summary of the method: as §4
Peritoneal macrophage [11] = assay: Cytotoxicity against C57BL/6 mouse peritoneal macrophages assessed as reduction in cell viability at 3.125 uM measured after 24 hrs by LDH release assay; format: cell-based; summary of the method: as §5
Peritoneal macrophage [12] = assay: Effect on nitric oxide production in Trypanosoma cruzi Y strain trypomastigotes infected in C57BL/6 mouse peritoneal macrophage measured after 11 days by Griess reagent based assay; format: functional, tissue-based; details: time 11.0 day
Summary of the method: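 Peritoneal macrophages from C57BL/6 mice, infected with T. cruzi Y trypomastigotes at 5:1 for 2 h and/or stimulated with compound or IFN-γ. Supernatant taken 11 days later and mixed with Griess reagent for 10 min. Absorbance read at 540 nm to give nitrite. Three independent experiments in triplicate.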

[13] = test system: Trypanosoma brucei brucei; assay: Trypanocidal activity against Trypanosoma brucei brucei Squib 427 assessed as reduction in parasite viability; format: functional, organism-based
Trypanosoma cruzi [14] = assay: Trypanocidal activity against Trypanosoma cruzi Y strain trypomastigotes pretreated with compound at 3.125 uM infected in macrophage assessed as reduction in number of trypomastigotes release measured after 7 days by Neubauer chamber method; format: functional, Peritoneal macrophage; parameters: scale not given: the % may be the effect or the level left; details: time 7 day
Summary of the method: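 Y strain trypomastigotes (1×10^6/mL) were incubated 1 h at 37°C in RPMIc with compound at 3.125 µM or medium alone. They were then pelleted, recounted and used to infect C57BL/6 peritoneal macrophages at 5:1 (parasite:cell) for 2 h. Trypomastigotes released into the supernatant were counted in a Neubauer chamber at 5, 7, 9 and 11 days. Three independent experiments, each in triplicate.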

Rhodesain [15] = target: T1, Rhodesain; assay: Inhibition of recombinant Trypanosoma brucei rhodesain expressed in Pichia pastoris using Z-FR-AMC as substrate and measured at 12 sec interval for 5 mins without preincubation by fluorimetric analysis; summary of the method: as §2

Sequence of Cruzipain (Trypanosoma cruzi) (P25779 123-467 limits assumed): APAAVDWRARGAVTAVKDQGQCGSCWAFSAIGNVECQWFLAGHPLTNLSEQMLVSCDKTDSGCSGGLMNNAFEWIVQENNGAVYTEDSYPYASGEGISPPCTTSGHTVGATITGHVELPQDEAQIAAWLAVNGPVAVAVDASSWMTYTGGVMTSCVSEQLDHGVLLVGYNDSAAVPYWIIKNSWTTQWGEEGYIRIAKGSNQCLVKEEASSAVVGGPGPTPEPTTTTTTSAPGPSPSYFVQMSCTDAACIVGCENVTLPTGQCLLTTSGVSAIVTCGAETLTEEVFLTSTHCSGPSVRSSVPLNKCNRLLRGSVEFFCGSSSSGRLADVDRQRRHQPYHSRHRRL
T1 sequence (Q95PM0 whole entry): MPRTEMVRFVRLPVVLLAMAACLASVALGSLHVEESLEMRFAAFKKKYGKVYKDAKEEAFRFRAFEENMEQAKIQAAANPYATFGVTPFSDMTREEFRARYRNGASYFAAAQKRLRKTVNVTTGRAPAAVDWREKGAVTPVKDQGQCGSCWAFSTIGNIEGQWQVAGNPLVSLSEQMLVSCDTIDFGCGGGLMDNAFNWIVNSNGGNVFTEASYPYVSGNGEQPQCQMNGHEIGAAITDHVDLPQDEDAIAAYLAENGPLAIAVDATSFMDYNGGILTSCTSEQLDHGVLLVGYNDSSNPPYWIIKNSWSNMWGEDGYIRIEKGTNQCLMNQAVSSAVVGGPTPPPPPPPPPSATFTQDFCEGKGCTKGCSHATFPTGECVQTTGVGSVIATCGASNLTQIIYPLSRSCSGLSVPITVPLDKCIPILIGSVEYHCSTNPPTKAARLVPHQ
T2 sequence (P25779 whole entry): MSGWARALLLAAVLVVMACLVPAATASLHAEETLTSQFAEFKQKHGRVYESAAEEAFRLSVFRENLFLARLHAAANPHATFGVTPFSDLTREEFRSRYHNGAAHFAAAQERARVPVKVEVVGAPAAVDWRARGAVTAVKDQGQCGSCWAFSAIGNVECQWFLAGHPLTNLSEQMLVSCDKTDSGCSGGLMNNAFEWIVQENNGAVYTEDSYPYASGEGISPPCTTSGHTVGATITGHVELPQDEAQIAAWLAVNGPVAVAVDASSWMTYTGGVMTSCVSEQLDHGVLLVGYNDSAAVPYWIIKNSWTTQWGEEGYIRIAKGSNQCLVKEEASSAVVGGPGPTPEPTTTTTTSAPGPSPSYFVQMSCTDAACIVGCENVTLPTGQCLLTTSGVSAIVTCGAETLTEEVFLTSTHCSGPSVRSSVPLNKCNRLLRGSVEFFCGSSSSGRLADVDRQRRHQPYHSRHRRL
Sequence of Rhodesain (Trypanosoma brucei rhodesiense) (Q95PM0 1-450): as the sequence (Q95PM0 whole entry) above

| SMILES | Ki (Rhodesain [1]) [µM] | inhibition [2] [%] | IC50 (Rhodesain [3]) [µM] | inhibition [4] [%] | IC50 (Cruzipain [5]) [µM] | Activity (Trypanosoma cruzi [6]) | inhibition [7] [%] | Ki (Cruzipain [8]) [µM] | Activity (Peritoneal macrophage [9]) [%] | Activity (Trypanosoma cruzi [10]) | Activity (Peritoneal macrophage [11]) | Activity (Peritoneal macrophage [12]) | IC50 [13] [µM] | Activity (Trypanosoma cruzi [14]) [%] | IC50 (Rhodesain [15]) [µM] |
| --- | --- | --- | --- | --- | --- | --- | --- | --- | --- | --- | --- | --- | --- | --- | --- |
| Cn1c(=O)n(C)c2cc(CNCCNc3ccnc4cc(Cl)ccc34)ccc21 | 10 | 80 | 38 | 10 | 51 | Active | 64.9 |  |  |  |  |  |  |  |  |
| Cl.Cl.Clc1cc(Br)ccc1-c1ccc(CNCC2CCNCC2)o1 |  | 84 |  | 10 |  | Active | 29.1 | 3 | 30 | Dose-dependent effect | Non-Toxic | inactive | 0.1 | 60 | 53 |
